This data set is described as follows: Toxicity liver stage against HepG2, at 10uM. In kind it is cell-based. Details: test concentration 10 uM, cell line HepG2-A16-CD81EGFP. The conditions noted are these: human, HepG2-A16-CD81EGFP cells; read-out: INHIBITION
In a few lines: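 Uninfected HepG2-A16-CD81EGFP cells, 3 × 10^3 per well, 1536-well, plated on prespotted compound at 10 μM final, parasite-free screening media added to match infected plates; puromycin 10 μM positive, DMSO 0.5% negative; run in parallel with 48 h PbLuc assay at 37 °C, 5% CO2; viability by CellTiter-Glo luminescence, normalized to controls.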
Turning to `CCN(C(=O)C1=NN(c2ccccc2)C(=O)CN1)c1ccccc1`, the cytotoxicity at 10 µM was determined as 12%.

In the case of `Cc1ccc(C(CNCc2c[nH]nc2C)N(C)C)cc1` (stereo not given), the cytotoxicity at 10 µM came to 8.42%.

As to `Cn1c(CN2CCCCC2)nnc1C1CCCN(c2ccncc2F)C1` (stereo not given), the cytotoxicity at 10 µM was -0.37%.

Take `O=C(NCc1cc[nH]n1)NCC(O)c1ccc(F)c(F)c1` (stereo not given): the cytotoxicity at 10 µM is -21%.

As to `Cc1oc(CN(C)C(=O)c2ccc(Br)cc2)cc1C(=O)O`, the cytotoxicity at 10 µM was determined as 5.5%.

Regarding `Clc1ccc(CN2CCc3c(ncn3C3CC3)C2)c2ncccc12`, the cytotoxicity at 10 µM worked out at 14%.

As to `Cc1ccccc1CCCN(C)S(C)(=O)=O`, the cytotoxicity at 10 µM turned out to be 5.41%.

`CCOC(C(=O)N1CCn2c(CC)nnc2C1)c1ccccc1` (stereo not given): the cytotoxicity at 10 µM is 4.48%.

On to `CC(C)c1nnc2n1CCN(CCS(=O)(=O)c1ccccc1)C2`, for which the cytotoxicity at 10 µM is -8.22%.

Take `Cc1cscc1C(=O)NC1CC(=O)N(C(C)C)C1=O` (stereo not given): the cytotoxicity at 10 µM was -6.51%.

Turning to `Cc1ccsc1C(=O)NCc1ccnc(N2CCN(C)CC2)c1`, the cytotoxicity at 10 µM is -8.6%.

Regarding `O=C(NCc1cccnc1)NC1CCC2(CCC(=O)N2CC2CC2)CC1` (stereo not given), the cytotoxicity at 10 µM is -114%.

As for `CN(Cc1ccc2c(c1)OCO2)C(=O)C1CC(c2cccc(F)c2)=NO1` (stereo not given), the cytotoxicity at 10 µM was 10.7%.

With `CCn1ncc(S(=O)(=O)N[C@@H]2CC[C@@H](n3ccnc3C)[C@@H]2O)c1C`, the cytotoxicity at 10 µM was 3.65%.

For the compound `CCOc1ccc(CCCC(=O)N2CCC(c3nnn[nH]3)CC2)cc1C`, the cytotoxicity at 10 µM is -3.57%.

`Cc1ccc(-c2noc(CC[C@@H]3CCCN4CCCC[C@H]34)n2)nn1`: the cytotoxicity at 10 µM is -4.56%.

Consider `CS(=O)(=O)N1CCc2ccc(=O)n(CC3CC3)c2CC1`, for which the cytotoxicity at 10 µM was determined as 7.25%.

Consider `Cc1cccc(NC(=O)c2nn(C3CCS(=O)(=O)C3)c3c2CCCC3)n1` (stereo not given), for which the cytotoxicity at 10 µM worked out at 10.5%.

For the compound `CCCN1CCC(c2nc3ccc(NCc4ccccc4)cn3n2)CC1`, the cytotoxicity at 10 µM was -125%.

Take `Cc1cnn(CCC(=O)N2CCC(Nc3cccnn3)CC2)c1`: the cytotoxicity at 10 µM was -8.11%.

On to `Nc1cc2c(nn1)CCN(C(=O)Cc1ccc3c(c1)CCCC3)C2`, for which the cytotoxicity at 10 µM is 0.696%.

`Cc1noc([C@H]2C[C@H]3OCC[C@H]3N(Cc3ccc4c(c3)OCO4)C2)n1`: the cytotoxicity at 10 µM stood at 2.67%.

Regarding `Cc1cc(C)nc(Nc2nccnc2C2CCCN(C(CO)CO)C2)n1` (stereo not given), the cytotoxicity at 10 µM worked out at 0.216%.

With `CC(C)N1CC2(CCC1=O)CCN(c1ccnc3ccccc13)CC2`, the cytotoxicity at 10 µM turned out to be 3.2%.

For the compound `CC(=O)c1cccc(NC(=O)N2CCCCC2CN2CCCC2=O)c1` (stereo not given), the cytotoxicity at 10 µM is 0.582%.

For the compound `CCc1nc(NC2CC(=O)N(CC3CCCCC3)C2)ncc1C` (stereo not given), the cytotoxicity at 10 µM is -4.55%.

Turning to `COCC1CN(c2ncc(F)cn2)Cc2cnn(C)c21` (stereo not given), the cytotoxicity at 10 µM was 4.02%.

On to `CCc1cnc(NC(=O)NC2CCN(C)CC2)s1`, for which the cytotoxicity at 10 µM was -5.66%.

Take `Cc1ccccc1N1CCCN(C(=O)CN2C(=O)OC[C@@H]2C(C)C)CC1`: the cytotoxicity at 10 µM was 4.02%.

`O=C(NCCc1ccc(F)cc1)NC1CCCc2c1cnn2CCO` (stereo not given): the cytotoxicity at 10 µM is -3.46%.

`CCC[C@@H]1CN(C(=O)c2conc2-c2ccccc2)C[C@H]1N(C)C`: the cytotoxicity at 10 µM amounted to 2.29%.

Turning to `Cc1ccc(-c2cc(CN(CC(N)=O)CC(C)C)on2)cc1`, the cytotoxicity at 10 µM is 10.1%.

On to `CN(C)C(=O)CC1CC2(CCN(CC3CC3)CC2)Oc2ccccc21` (stereo not given), for which the cytotoxicity at 10 µM is -3.51%.

Consider `CN(C)CCn1c2c(ccc1=O)CCN(Cc1cnn(C)c1)CC2`, for which the cytotoxicity at 10 µM was -2.65%.

For `CCS(=O)(=O)N1C[C@H]2CN(c3cnn(C)c3)C(=O)[C@H]2C1`, the cytotoxicity at 10 µM was -1.19%.

Regarding `CS(=O)(=O)c1ccc2c(c1)N(C(=O)c1cccc(F)c1)CCC2`, the cytotoxicity at 10 µM was found to be 8.05%.

Take `COCC(=O)N1CC[C@@H](N2CCOCC2)[C@@H]1Cc1ccccc1`: the cytotoxicity at 10 µM was -3.06%.

`COc1ccc(CN(C)c2ncc(S(N)(=O)=O)s2)c(OC)c1`: the cytotoxicity at 10 µM is -2.03%.

Regarding `CCn1cc(S(=O)(=O)NCC(c2ccccc2)N2CCOCC2)c(C)n1` (stereo not given), the cytotoxicity at 10 µM turned out to be 2.76%.

Regarding `CS(=O)(=O)NCC1CCCN(c2ccc(C#N)cn2)C1` (stereo not given), the cytotoxicity at 10 µM was -11.1%.

For the compound `CN(C)C(=O)[C@@H]1CC[C@@H]2[C@@H](CCN2Cc2nccs2)O1`, the cytotoxicity at 10 µM is 1.97%.

In the case of `CC(C)(C(=O)N1CCC(C(N)=O)C1)c1ccccc1F` (stereo not given), the cytotoxicity at 10 µM is 4.68%.

In the case of `Cc1cc(C)cc(-n2ncc3c2CCCC3N)c1` (stereo not given), the cytotoxicity at 10 µM stood at 7.63%.

Consider `Nc1nccc(N2CCC(c3cc(Cc4ccccc4)n[nH]3)CC2)n1`, for which the cytotoxicity at 10 µM amounted to 38.9%.

On to `CCc1ncc(C(=O)c2ccc(OC)cc2)n1C`, for which the cytotoxicity at 10 µM was 14.5%.

Take `CC(=O)c1ccc(NC(=O)N(CCN(C)C)Cc2ccc(C)s2)cc1`: the cytotoxicity at 10 µM is -16.5%.

Turning to `CC(NC(=O)N(C)CCOc1ccccc1F)c1nncn1C` (stereo not given), the cytotoxicity at 10 µM was -9.92%.

On to `COc1ccc(-c2csc(-c3cccc(C(=O)O)c3)n2)cc1OC`, for which the cytotoxicity at 10 µM amounted to 3.31%.

As to `CC(C(=O)N1CCCC1)N1CCCN(C(=O)Oc2ccccc2)CC1` (stereo not given), the cytotoxicity at 10 µM turned out to be 3.4%.

With `Cn1c2c(c(=O)n1C)CN(S(=O)(=O)c1cccs1)CCC2`, the cytotoxicity at 10 µM came out at 8.98%.

In the case of `CN1N=C(C(=O)N2CCCC(CCc3c(F)cccc3F)C2)CCC1=O` (stereo not given), the cytotoxicity at 10 µM was -7.41%.

As to `CS(=O)(=O)N1CCc2[nH]cnc2C12CCN(C1CCOCC1)CC2`, the cytotoxicity at 10 µM is -4.52%.

As for `CCc1cnc(CN(C)C2CCN(CC3CCOCC3)C2)o1` (stereo not given), the cytotoxicity at 10 µM is -13.4%.

Turning to `N#Cc1cccnc1N1CCN(S(=O)(=O)NCc2ccccc2)CC1`, the cytotoxicity at 10 µM was determined as 6.1%.

In the case of `Cc1ccc(C(=O)N2CCC3(CCCN(c4ccc(C)nn4)C3)C2)cn1` (stereo not given), the cytotoxicity at 10 µM is -112%.

`Clc1cncc(NCc2cccc(OCCN3CCOCC3)c2)n1`: the cytotoxicity at 10 µM is 9.71%.

Take `Cc1nc(N2CC[C@@H](c3ccc4ccccc4c3)[C@H](O)C2)no1`: the cytotoxicity at 10 µM was -3.65%.

With `CC(=O)N1CCN(CCCSCc2ccccc2)CC1`, the cytotoxicity at 10 µM was 1.64%.

Take `COC(=O)c1ccc(N2CCN(C(=O)c3ccc(O)nc3)C(C)C2)cc1` (stereo not given): the cytotoxicity at 10 µM is -4.5%.

Turning to `NC(=O)C(NC(=O)c1cc(Cl)c[nH]1)c1ccccc1` (stereo not given), the cytotoxicity at 10 µM is -0.589%.

Turning to `Cc1nc(CNC(=O)NCCc2ccc(N(C)C)cc2)cs1`, the cytotoxicity at 10 µM is -11.6%.

With `Cc1sc2nc(C(F)(F)F)nc(N3CCN(C)CC3)c2c1C`, the cytotoxicity at 10 µM is -3.47%.

In the case of `O=C(Nc1cnn(CC(=O)N2CCCO2)c1)c1ccccc1`, the cytotoxicity at 10 µM is -0.134%.

In the case of `O=C1CCCC2=Nc3nonc3NC(c3ccccc3Cl)C12` (stereo not given), the cytotoxicity at 10 µM stood at 18.5%.

Consider `O=C(Nc1cnccn1)[C@@H]1CC[C@@H]2[C@@H](CCN2Cc2nccs2)O1`, for which the cytotoxicity at 10 µM is -136%.

Consider `CC1C(=O)NCCN1CCOc1ccc(C#N)cc1` (stereo not given), for which the cytotoxicity at 10 µM is 2.29%.

For `COCCNC(=O)N1CCN(C(C)C(=O)NC2CCCC2)CC1` (stereo not given), the cytotoxicity at 10 µM is 1.16%.

For the compound `CCOCCC(=O)N1Cc2cnc(-c3ccccc3)nc2C1`, the cytotoxicity at 10 µM was -6.88%.

Turning to `Cc1nc(C)c(CN2CCOC(CNc3cccnn3)C2)s1` (stereo not given), the cytotoxicity at 10 µM was -1.71%.

With `O=C(C1=CCCC1)N1C[C@@H]2COC[C@]2(COCC2CC2)C1`, the cytotoxicity at 10 µM was -96.2%.

On to `Cc1nn(-c2ccc(F)cc2)c2[nH]nc(N)c12`, for which the cytotoxicity at 10 µM was found to be 13.6%.

In the case of `CSCc1cccc(S(=O)(=O)N2CCC(C)CC2)c1`, the cytotoxicity at 10 µM was found to be 13.1%.

On to `COc1cc(C2CC(=O)Nc3c2nc2n3CCCC2)cc2c1OCO2` (stereo not given), for which the cytotoxicity at 10 µM is -6.67%.

As to `CN(C)C1CCC2(CCN(Cc3cccnc3)CC2)c2ccccc21` (stereo not given), the cytotoxicity at 10 µM turned out to be 3.15%.

With `COCCN(C(=O)c1cc(-c2ccc(C)s2)[nH]n1)C1CC1`, the cytotoxicity at 10 µM is 11.6%.

As to `COC(=O)CC(NC(=O)c1cccc(N2CCCC2=O)c1)c1cccs1` (stereo not given), the cytotoxicity at 10 µM was -51.4%.

In the case of `O=C(NCc1cccc(F)c1)N1CCC2(CC(=O)N(c3ccsc3)C2)C1` (stereo not given), the cytotoxicity at 10 µM was -10%.

With `CCCS(=O)(=O)N1C[C@@H](OCc2ccncc2)[C@H]2OCCC[C@H]21`, the cytotoxicity at 10 µM stood at 5.56%.

For the compound `Cn1nc(CNC(=O)C2CCN(S(C)(=O)=O)CC2)cc1C1CC1`, the cytotoxicity at 10 µM was -2.87%.

In the case of `O=C1COc2c(cccc2C(=O)N2CCCCC2Cn2cccn2)N1` (stereo not given), the cytotoxicity at 10 µM is 4.07%.

Regarding `Cc1cnccc1-n1nc(C(C)C)nc1CS(C)(=O)=O`, the cytotoxicity at 10 µM was 0.999%.

With `CCNC(=O)NC1CCN(c2ccc(S(=O)(=O)CC)cc2)CC1`, the cytotoxicity at 10 µM worked out at 7.89%.

In the case of `Cc1ccoc1C(=O)N1CCCc2c(c(=O)n(C)n2C)C1`, the cytotoxicity at 10 µM amounted to 11.7%.

For the compound `C[C@@H]1CN(C(=O)c2cccn2C)C[C@]12CCN(c1ccsc1)C2=O`, the cytotoxicity at 10 µM was -83.8%.

Turning to `COC(=O)CNC(=O)c1nc(Br)sc1C(C)C`, the cytotoxicity at 10 µM is -172%.

For the compound `COCCN1CCC2(CC1)CC(OCC1CC1)c1ccc(C)cc12` (stereo not given), the cytotoxicity at 10 µM was 15.5%.

Consider `Cc1nn(-c2ccccc2)c2nc(C(C)(C)CN3CCN(C)CC3)[nH]c12`, for which the cytotoxicity at 10 µM is -2.13%.

Consider `CC(CN1CCCC1=O)NC(=O)NCc1ccccc1-n1cccn1` (stereo not given), for which the cytotoxicity at 10 µM stood at 3.33%.

In the case of `CC(C)Cn1cc(NC(=O)N2CCCC2)cn1`, the cytotoxicity at 10 µM was -5.28%.

Regarding `CC(=O)N1CCCC1C(=O)NCCOc1c(C)cccc1C` (stereo not given), the cytotoxicity at 10 µM was -24.1%.

With `Cc1ccc(N2CCO[C@@H]3CN(Cc4cccc(C)n4)CC[C@@H]3C2)nn1`, the cytotoxicity at 10 µM is 7.67%.

As to `Cc1nn(-c2ccccc2)cc1C(=O)N1CCCN2CCCC2C1` (stereo not given), the cytotoxicity at 10 µM is -2.21%.

For the compound `CC(C)(NC(=O)Nc1cnn(CC2CCCO2)c1)c1nccs1` (stereo not given), the cytotoxicity at 10 µM is -2.64%.

In the case of `COc1ccc2c(c1)C(=O)N(C)C1(CCN(CC3CC3)CC1)N2`, the cytotoxicity at 10 µM stood at 6.4%.

`Oc1cccc(-c2cc(C3CCN(Cc4cncnc4)C3)ccn2)c1` (stereo not given): the cytotoxicity at 10 µM worked out at 5.06%.
